Data from ChEMBL document CHEMBL3804753, “Substituted quinolines as noncovalent proteasome inhibitors” (Bioorg Med Chem, 2016).

Molecular target: T1, Proteasome Macropain subunit MB1 (Homo sapiens, UniProt P28074)
T1 sequence (P28074 whole entry): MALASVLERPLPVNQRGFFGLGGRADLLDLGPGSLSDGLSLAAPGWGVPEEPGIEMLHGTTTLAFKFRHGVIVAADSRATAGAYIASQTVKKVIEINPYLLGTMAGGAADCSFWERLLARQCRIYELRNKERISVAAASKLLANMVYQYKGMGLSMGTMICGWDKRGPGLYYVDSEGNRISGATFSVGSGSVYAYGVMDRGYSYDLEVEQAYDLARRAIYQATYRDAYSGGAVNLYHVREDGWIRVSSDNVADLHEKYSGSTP
Test: Inhibition of human 20S proteasome chymotryptic-like activity using Suc-LLVY-AMC as substrate measured for 30 mins by fluorescence assay
Summary of the method: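 Purified human 20S proteasome (1 nM) in 50 mM Tris-HCl pH 7.5 with 0.03% SDS and 50 μM fluorogenic substrate (Suc-LLVY-AMC for CT-L, Z-ARR-AMC for T-L, Z-LLE-AMC for casp-L), 37 °C. Maximum fluorescence increase per minute gave specific activity; IC50 taken from the linear portion of the curves.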

IC50 [µM] | SMILES
> 25 | Cc1nc2ccc(F)cc2cc1C1=CCCCC1
5.4 | Cc1nc2ccc(N3CCCCC3)cc2cc1C1=CCCCC1
9.1 | Cc1nc2ccc(N3CCOCC3)cc2cc1C1=CCCCC1
> 25 | Cc1nc2ccc(Cl)cc2cc1C1=CCCCC1
> 25 | COc1ccc2nc(C)c(C3=CCCCC3)cc2c1
> 25 | Cc1nc2cc(Cl)cc(Cl)c2cc1C1=CCCCC1
> 25 | Cc1nc2ccccc2cc1C1=CCCCC1
> 25 | Cc1nc2cc(Br)cc(Br)c2cc1C1=CCCCC1

Further lines, the compound ahead of its results:

SMILES | IC50 [µM]
CCCCc1ccc2cc(N(C)C)ccc2n1 | > 25
Cc1cc(C)c2cc(-c3ccccc3)c(-c3ccccc3)nc2c1 | > 25
CN(C)c1ccc2nc(-c3ccccc3)c(-c3ccccc3)cc2c1 | > 25
Cc1ccc2ccccc2n1 [QUINALDINE] | > 25
Cc1nc2ccc(Br)cc2cc1-c1ccccc1 | > 25
CN(C)c1ccc2ncc(C(C)(C)C)cc2c1 | > 25
C=C(C)c1cc2c(C)cc(C)cc2nc1CC | > 25
c1ccc(-c2cnc3ccccc3c2)cc1 | > 25
Cc1nc2ccc(C(C)C)cc2cc1-c1ccccc1 | > 25
Cc1cnc2ccccc2c1 | > 25

Test system: not listed separately
Test: Inhibition of human 20s proteasome in human TNFalpa stimulated NF-kappaB-luc expressing HeLa cells assessed as suppression of NF-kappaB mediated gene expression preincubated for 30 min followed by TNFalpha stimulation measured after 8 hrs by steady-Glo luciferase assay
Assay type: cell-based
Summary of the method: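 HeLa NF-κB-luc cells were seeded in DMEM with 5% FBS and hygromycin B. After 24 h the medium was swapped for serum-free DMEM with antibiotics. Cells were pretreated 30 min at 37 °C, 5% CO2 with compound (final 50, 25, 12.5, 6.25, 3.13, 1.56 μM), vehicle 1% DMSO, or 50 μM MG-132 as positive control. TNF-α (25 ng/mL final) was then added for 8 h. Firefly luciferase was read by Steady-Glo, normalized to TNF-α stimulation. Average of 2 independent experiments.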

IC50 [µM] | SMILES
12.1 | Cc1cc(C)c2cc(C3=CCCCC3)c(C)nc2c1

Molecular target: T1, Proteasome Macropain subunit MB1
Test: Inhibition of human 20S proteasome chymotryptic-like activity using Suc-LLVY-AMC as substrate assessed as fluorescence quinching control by fluorescence assay

IC50 [µM] | SMILES
2.3 | CN(C)c1ccc2nc(-c3ccccc3)c(-c3ccccc3)cc2c1
